Measurements: ChEMBL document CHEMBL1157649, “Cytotoxic 2-benzylidene-6-(nitrobenzylidene)cyclohexanones which display substantially greater toxicity for neoplasms than non-malignant cells” (Bioorg Med Chem, 2010)

Key:
[1] = Cytotoxicity against human HPLF cells after 24 hrs; format: cell-based; settings: for CC50: hplf, 24 h; for CC50 at 24 h: HPLF cells
Procedure, shortened: (§1)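 Cells (HGF gingival fibroblasts, HPC pulp cells, HPLF periodontal ligament fibroblasts, HSC-2 and HSC-4 squamous carcinoma, HL-60 promyelocytic leukemia) were exposed to graded concentrations for 24 h, up to a maximum of 400 μM. CC50 is the concentration reducing viable cell number by 50%, taken from dose–response curves. Values are from duplicate determinations differing by less than 5%.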

[2] = Cytotoxicity against human HPC cells after 24 hrs; format: cell-based; settings: for CC50: hpc, 24 h; for CC50 at 24 h: HPC cells; procedure, shortened: as §1
[3] = test system: HL-60; assay: Selectivity index, ratio of CC50 for human normal cells to CC50 for human HL60 cells; format: functional
Procedure, shortened: (§2)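 The index is the average CC50 toward the three normal cell types (HGF, HPC, HPLF) divided by the CC50 toward the indicated malignant line.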

[4] = test system: HSC-4; assay: Selectivity index, ratio of CC50 for human normal cells to CC50 for human HSC4 cells; format: functional; procedure, shortened: as §2
[5] = test system: HSC-2; assay: Selectivity index, ratio of CC50 for human normal cells to CC50 for human HSC2 cells; format: functional; procedure, shortened: as §2
[6] = Partition coefficient, log P of the compound; format: physicochemical; settings: octanol/water
[7] = test system: HSC-2; assay: Cytotoxicity against human HSC2 cells after 24 hrs; format: functional; settings: HSC-2, 24 h; procedure, shortened: as §1
[8] = test system: HL-60; assay: Cytotoxicity against human HL60 cells after 24 hrs; format: functional; settings: HL-60, 24 h; procedure, shortened: as §1
[9] = test system: HSC-4; assay: Cytotoxicity against human HSC4 cells after 24 hrs; format: functional; settings: HSC-4, 24 h; procedure, shortened: as §1
[10] = Cytotoxicity against human HGF cells after 24 hrs; format: cell-based; settings: for CC50: hgf, 24 h; for CC50 at 24 h: HGF cells; procedure, shortened: as §1
[11] = test system: Mus musculus; assay: Toxicity in mouse assessed as induction of mortality at 30 to 300 mg/kg, ip; format: organism-based; design: dose 30-300 mg/kg, route intraperitoneal; settings: in vivo
[12] = test system: Mus musculus; assay: Neurotoxicity in mouse assessed at 30 to 300 mg/kg, ip after 0.5 hrs; format: toxicity, organism-based; design: dose 30-300 mg/kg, route intraperitoneal; settings: in vivo
Procedure, shortened: (§3)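 Mice received 30, 100 or 300 mg/kg intraperitoneally and were examined at 0.5 and 4 h for mortality and neurological deficit, following NINDS screening protocols. Results were recorded as the number of mice showing a deficit over the number treated per dose.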

[13] = test system: Mus musculus; assay: Neurotoxicity in mouse assessed at 30 to 300 mg/kg, ip after 4 hrs; format: toxicity, organism-based; design: dose 30-300 mg/kg, route intraperitoneal; settings: in vivo; procedure, shortened: as §3

Row | Compound | CC50 [1] [µM] | CC50 [2] [µM] | Selectivity Index [3] | Selectivity Index [4] | Selectivity Index [5] | logP [6] | CC50 [7] [µM] | CC50 [8] [µM] | CC50 [9] [µM] | CC50 [10] [µM] | CC50 at 24 h [1] [µM] | CC50 at 24 h [2] [µM] | Activity [11] | CC50 at 24 h [10] [µM] | Activity [12] | Activity [13]
1 | O=C1/C(=C/c2ccc(Cl)cc2)CCC/C1=C\c1cccc([N+](=O)[O-])c1 | 38 | 18 | 10 | 14 | 15 | 5.58 | 2.2 | 3.2 | 2.3 | 39 | – | – | – | – | – | –
2 | COc1cc(/C=C2\CCC/C(=C\c3ccc([N+](=O)[O-])cc3)C2=O)cc(OC)c1OC | – | – | 322 | 236 | 466 | 4.56 | 0.76 | 1.1 | 1.5 | – | 378 | 347 | Non-toxic | 336 | – | –
3 | COc1cc(/C=C2\CCC/C(=C\c3cccc([N+](=O)[O-])c3)C2=O)cc(OC)c1OC | > 400 | > 400 | >6.4 | >4.1 | >5.2 | 4.53 | 73 | 59 | 92 | 336 | – | – | Non-toxic | – | Non-toxic | Non-toxic
4 | O=C1/C(=C/c2ccc(F)cc2)CCC/C1=C\c1ccccc1[N+](=O)[O-] | 67 | 11 | – | – | – | – | 2.7 | 3 | 2.2 | 82 | – | – | Non-toxic | – | Non-toxic | Non-toxic
5 | CN(C)c1ccc(/C=C2\CCC/C(=C\c3ccc([N+](=O)[O-])cc3)C2=O)cc1 | > 400 | > 400 | – | – | – | 5.03 | 11 | > 400 | > 400 | > 400 | – | – | Non-toxic | – | – | –
6 | O=C1/C(=C/c2ccc(F)cc2)CCC/C1=C\c1cccc([N+](=O)[O-])c1 | 36 | 38 | – | – | – | 5.07 | 2.2 | 1 | 2.5 | 42 | – | – | Non-toxic | – | – | –
7 | CN(C)c1ccc(/C=C2\CCC/C(=C\c3cccc([N+](=O)[O-])c3)C2=O)cc1 | > 400 | > 400 | – | – | – | 5 | 32 | 30 | 71 | > 400 | – | – | Non-toxic | – | – | –
8 | COc1ccc(/C=C2\CCC/C(=C\c3cccc([N+](=O)[O-])c3)C2=O)cc1 | 354 | 33 | >36 | >24 | >55 | 4.96 | 4.8 | 7.2 | 11 | > 400 | – | – | Non-toxic | – | – | –
9 | O=C1CCCC/C1=C\c1ccccc1[N+](=O)[O-] | 103 | 117 | 5.4 | 5 | 5.2 | – | 28 | 27 | 29 | 218 | – | – | Non-toxic | – | – | –
10 | O=C1CCCC/C1=C\c1cccc([N+](=O)[O-])c1 | 56 | 49 | 10 | 3.3 | 9.1 | – | 6.6 | 5.8 | 18 | 74 | – | – | Non-toxic | – | – | –
11 | O=C1/C(=C/c2ccc(Cl)cc2)CCC/C1=C\c1ccc([N+](=O)[O-])cc1 | – | – | 71 | 107 | 193 | 5.6 | 1.5 | 4.1 | 2.7 | – | 332 | 345 | Non-toxic | 191 | Non-toxic | Non-toxic
12 | Cc1ccc(/C=C2\CCC/C(=C\c3ccc([N+](=O)[O-])cc3)C2=O)cc1 | 348 | 92 | >10 | >22 | >42 | 5.38 | 6.6 | 27 | 13 | > 400 | – | – | Non-toxic | – | – | –
